Reference: ChEMBL document CHEMBL1817635, “Ellipticines and 9-acridinylamines as inhibitors of D-alanine:D-alanine ligase” (Bioorg Med Chem, 2011)
pIC50: −log10 of the molar value. Converted amounts (≈) assume the structure as drawn.

Assays:
[1] = Inhibition of Escherichia coli DdlB assessed as residual activity of the enzyme assessed as orthophosphate formation after 20 mins by malachite green reagent method
Escherichia coli [2] = experiment: Antimicrobial activity against Escherichia coli 1411 after 18 hrs by broth microdilution method; type: functional; conditions: Escherichia coli, 1411, 18 h
Escherichia coli [3] = experiment: Antimicrobial activity against AcrAB-deficient Escherichia coli SM1411 after 18 hrs by broth microdilution method; type: functional; conditions: SM1411, 18 h
Staphylococcus aureus [4] = experiment: Antimicrobial activity against Staphylococcus aureus SH1000 after 18 hrs by broth microdilution method; type: functional; conditions: SH1000, 18 h
Staphylococcus aureus [5] = experiment: Effect on membrane integrity in Staphylococcus aureus SH1000 at four times MIC after 10 mins by BacLight assay; type: functional
Staphylococcus aureus [6] = experiment: Antimicrobial activity against Staphylococcus aureus 8325-4 after 18 hrs by broth microdilution method; type: functional; conditions: 8325-4, 18 h
How it was run: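 Broth microdilution MIC following British Society for Antimicrobial Chemotherapy guidelines, run against S. aureus […] 8325-4.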

Escherichia coli [7] = experiment: Inhibition of Escherichia coli DdlB assessed as residual activity of the enzyme assessed as orthophosphate formation at 250 uM after 20 mins by malachite green reagent method
How it was run: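 Purified His-tagged E. coli DdlB, diluted in 50 mM Hepes pH 7.2 with 1 mM DTT. Reaction at 37 °C in 50 mM Hepes pH 8.0, 3.25 mM MgCl2, 6.5 mM (NH4)2SO4, D-Ala, ATP and 5% DMSO. Incubated 20 min, then malachite green reagent added and A650 read after 5 min. Duplicates, with parallel testing in 0.005% Triton X-114.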

SMILES	pIC50 [1]	MIC (Escherichia coli [2]) [µg/mL]	MIC (Escherichia coli [3]) [µg/mL]	MIC (Staphylococcus aureus [4]) [µg/mL]	MIC (Staphylococcus aureus [6]) [µg/mL]	Activity (Escherichia coli [7]) [%]	Activity (Staphylococcus aureus [5]) [%]
COc1ccc2nc3cc(Cl)ccc3c(Nc3ccc(O)c(CN4CCN(C)CC4)c3)c2c1	3.79	> 256	64 (≈ 138 µM)	–	32 (≈ 69.1 µM)	–	48.7
COc1ccc2nc3cc(Cl)ccc3c(Nc3ccc(O)c(CN4CCCC4)c3)c2c1	3.99	256 (≈ 590 µM)	256 (≈ 590 µM)	64 (≈ 147 µM)	–	20	–
COc1ccc2nc3cc(Cl)ccc3c(NCCNc3c4ccc(Cl)cc4nc4ccc(OC)cc34)c2c1	–	–	–	–	–	27	–
COc1cc2c(cc1CN(C)C)[nH]c1c3ccc(Cl)cc3ncc21	–	128 (≈ 377 µM)	32 (≈ 94.2 µM)	256 (≈ 753 µM)	–	–	–
CCN(CC)Cc1cc2[nH]c3c4ccc(Cl)cc4ncc3c2cc1OC	3.21	256 (≈ 696 µM)	32 (≈ 87 µM)	256 (≈ 696 µM)	–	–	–
CCN(CC)Cc1cc(Nc2c3ccc(Cl)cc3nc3c(OC)ccc(Cl)c23)ccc1O	3.92	> 256	> 256	> 256	–	40	–
COc1cc(NCCCNc2c3ccc(Cl)cc3nc3ccc(OC)cc23)c2ncccc2c1	4.05	> 256	> 256	256 (≈ 541 µM)	–	13	–
CCCCCCCCN(CCCCCCCC)Cc1cc(Nc2c3ccc(Cl)cc3nc3ccc(OC)cc23)ccc1O	–	–	–	–	–	86	–
COc1ccc2nc3cc(Cl)ccc3c(Nc3ccc(C(O)CCN(C)C)cc3)c2c1 (configuration not stated)	3.87	> 256	128 (≈ 294 µM)	256 (≈ 587 µM)	–	38	–
C=CCc1cc(Nc2c3ccc(Cl)cc3nc3ccc(OC)cc23)cc(CN(CC)CC)c1O	3.79	> 256	> 256	32 (≈ 67.2 µM)	–	27	47.7
COc1ccc2nc3cc(Cl)ccc3c(Nc3ccc(O)c(CN(CCCl)CCCl)c3)c2c1	–	–	–	–	–	22	–
COc1cc(Nc2c3ccc(Cl)cc3nc3ccc(OC)cc23)c2ncccc2c1	4.49	> 256	> 256	> 256	–	25	–
CCN(CC)Cc1cc(Nc2c3ccc(Cl)cc3nc3ccc(OC)cc23)ccc1O	3.49	256 (≈ 587 µM)	128 (≈ 294 µM)	128 (≈ 294 µM)	–	46	–
CCN(CC)Cc1cc2[nH]c3c4ccc(Cl)cc4ncc3c2cc1OC.Cl.Cl.Cl	3.48	> 256	> 256	> 256	–	–	–

Now from value to molecule, other results behind:

pIC50 [1]	MIC (Escherichia coli [2]) [µg/mL]	MIC (Escherichia coli [3]) [µg/mL]	MIC (Staphylococcus aureus [4]) [µg/mL]	MIC (Staphylococcus aureus [6]) [µg/mL]	Activity (Escherichia coli [7]) [%]	SMILES	Activity (Staphylococcus aureus [5]) [%]
3.72	16 (≈ 61 µM)	8 (≈ 30.5 µM)	8 (≈ 30.5 µM)	–	–	Cc1c2ccncc2c(C)c2c1[nH]c1ccc(O)cc12	71.9
3.53	–	–	–	–	–	Cc1c2cnccc2c(C)c2c1c1cc(Br)ccc1n2C	–
4.64	16	4	8	–	–	Cc1c2cc[n+](C)cc2c(C)c2c1[nH]c1ccc(Br)cc12.[I-]	29.8
4.05	256	4	64	–	–	CC(=O)[O-].COc1ccc2[nH]c3c(C)c4cc[n+](C)cc4c(C)c3c2c1	–
3.90	> 256	> 256	8 (≈ 29.2 µM)	–	–	CCc1cccc2c1[nH]c1c(C)c3ccncc3c(C)c12	34.2
4.22	> 256	> 256	> 256	–	–	COc1ccc2[nH]c3c(C)c4ccncc4c(C)c3c2c1	–
4.34	64	4	16	–	–	Cc1c2cc[n+](C)cc2c(C)c2c1[nH]c1ccccc12.[I-]	37.3
3.74	–	–	–	–	–	COc1ccc2c(c1)c1c(C)c3cnccc3c(C)c1n2C	–
3.99	> 256	8 (≈ 30.3 µM)	4 (≈ 15.1 µM)	–	–	Cc1c2ccncc2c(C)c2c1[nH]c1cc(F)ccc12	42.8
4.19	> 256	4	> 256	–	–	Cc1c2cc[n+](C)cc2c(C)c2c1[nH]c1cc(F)ccc12.[I-]	–
4.15	32 (≈ 96 µM)	8 (≈ 24 µM)	–	32 (≈ 96 µM)	–	COc1ccc2c(c1)c1c(C)c3cnccc3c(C)c1n2CCCN	–
4.44	32	1	2	–	–	Cc1c2c[n+](C)ccc2c(C)c2c1c1cc(Br)ccc1n2C.[I-]	42.4
4.05	> 256	> 256	> 256	–	–	Cc1c2cnccc2c(C)c2c1c1ccc(F)cc1n2C	–
4.19	256	8	32	–	–	COc1ccc2[nH]c3c(C)c4cc[n+](C)cc4c(C)c3c2c1.[I-]	16
4.07	> 256	16 (≈ 49.2 µM)	16 (≈ 49.2 µM)	–	–	Cc1c2ccncc2c(C)c2c1[nH]c1ccc(Br)cc12	49.6
